PMC4687753 (Journal of the American Chemical Society, 2015)
Entries after “also recorded” stand apart in the source; their conditions may differ. *1 amine or outer side, *2 acyl side, *3 side chain or, on linkers, in order; H or OH if unused. Where a SMILES comes first, the peptide text is derived from it. Bridges are numbered along the chain shown (N, C = ends). Roman numbers before positions name the chains, in order. [ ]: non-standard residue; d: D form. X2 = O=C(O)CCC(=O)N1C[C@H](N[*:2])[C@@H](C(=O)[*:1])C1; X1 = O=C([C@H]1CCC[C@@H]1N[*:1])[*:2]; S5 = C=CCCC[C@](C)(N)C(=O)O

Key:
[1] = test system: MEFs; test: Cell killing assay; format: cell-based, mouse; conditions: 10 μM, 24 hours, CellTiter-Glo, two independent experiments
Outline: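 Mouse embryonic fibroblasts kept in DME KELSO medium with 10% FBS, 250 μM L-asparagine and 50 μM 2-mercaptoethanol. Given 10 μM test compound or DMSO for 24 h. Viability measured by CellTiter-Glo luminescence (intracellular ATP) relative to DMSO; mean ± SD of two independent experiments.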

[2] = test system: MDA-MB-231; test: Cell killing assay; format: cell-based; conditions: MDA-MB-231 (mammary), 10 μM, 24 hours, CellTiter-Glo, two independent experiments
[3] = test system: MDA-MB-468; test: Cell killing assay; format: cell-based; conditions: MDA-MB-468 (mammary), 10 μM, 24 hours, CellTiter-Glo, two independent experiments
[4] = test system: LIM-2405; test: Cell killing assay; format: cell-based; conditions: LIM-2405 (colon), 10 μM, 24 hours, CellTiter-Glo, two independent experiments
Outline: (§1)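 Human tumour lines grown in RPMI with 10% FBS. Seeded at 1.5×10³ cells/well, then washed with serum-free medium after 24 h. Exposed to 10 μM test compound or DMSO in serum-free medium for 2 h, then FBS added to 10% final, for 24 h total exposure. Viability read as CellTiter-Glo luminescence (intracellular ATP) relative to DMSO; mean ± SD of two independent experiments.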

[5] = test system: SW480; test: Cell killing assay; format: cell-based; conditions: SW480 (colon), 10 μM, 24 hours, CellTiter-Glo, two independent experiments
Outline: as §1

[6] = test system: A549; test: Cell killing assay; format: cell-based; conditions: A549 (lung), 10 μM, 24 hours, CellTiter-Glo, two independent experiments
Outline: as §1

[7] = test system: U937 lymphoma cells; conditions: CellTiter-Glo; for effect of caspase inhibitor Q-VD-OPh on loss of U937 viability: 50 μM Q-VD-OPh, 2 hours; for cell viability relative to DMSO control: U937, 10 μM, 24 hours, two independent experiments; for U937 cell viability after 2 hours of treatment: titration, 2 hours serum-free, absence of caspase inhibitor
[8] = molecular target: proteinase K (Parengyodontium album, UniProt P06873); test: Protease susceptibility assay; conditions: same conditions as t1/2
[9] = molecular target: Bcl-xL (Homo sapiens, UniProt Q07817); test: SPR solution competition assay; format: binding
[10] = molecular target: Mcl-1 (Homo sapiens, UniProt Q07820); test: SPR solution competition assay; format: binding
[11] = molecular target: Bcl-2 (Homo sapiens, UniProt P10415); test: SPR solution competition assay; format: binding
[12] = test system: wild-type mouse embryonic fibroblasts (MEFs); test: Cytochrome c release assay, permeabilized cells; format: cell-based; conditions: digitonin-permeabilized wt MEFs, 10 μM peptide, 1 hour, western blot
[13] = test system: bax−/−/bak−/− mouse embryonic fibroblasts (MEFs); test: Cytochrome c release assay, permeabilized cells; format: cell-based; conditions: digitonin-permeabilized bax−/−/bak−/− MEFs, 10 μM peptide, 1 hour, western blot
[14] = test system: unpermeabilized U937 cells; test: Cytochrome c release assay, unpermeabilized cells; format: cell-based; conditions: unpermeabilized U937, 10 μM peptide, 3 hours at 37°C, western blot

Chain of proteinase K (P06873 106-384, species assumed): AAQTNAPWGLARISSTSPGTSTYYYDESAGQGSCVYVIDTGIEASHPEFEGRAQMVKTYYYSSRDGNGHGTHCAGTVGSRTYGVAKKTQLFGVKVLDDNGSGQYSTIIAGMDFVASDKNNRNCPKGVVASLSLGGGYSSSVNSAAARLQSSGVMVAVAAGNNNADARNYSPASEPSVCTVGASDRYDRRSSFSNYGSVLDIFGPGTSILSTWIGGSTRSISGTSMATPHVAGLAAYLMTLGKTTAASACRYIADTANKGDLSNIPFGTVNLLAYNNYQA
Chain of Bcl-xL (Q07817 1-209 limits assumed, species assumed): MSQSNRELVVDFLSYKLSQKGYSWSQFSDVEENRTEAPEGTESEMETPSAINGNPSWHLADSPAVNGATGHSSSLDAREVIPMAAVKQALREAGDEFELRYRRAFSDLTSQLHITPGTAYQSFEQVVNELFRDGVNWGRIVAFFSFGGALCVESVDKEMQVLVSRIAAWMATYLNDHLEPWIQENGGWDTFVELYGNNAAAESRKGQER
Chain of Mcl-1 (Q07820 171-327 limits assumed): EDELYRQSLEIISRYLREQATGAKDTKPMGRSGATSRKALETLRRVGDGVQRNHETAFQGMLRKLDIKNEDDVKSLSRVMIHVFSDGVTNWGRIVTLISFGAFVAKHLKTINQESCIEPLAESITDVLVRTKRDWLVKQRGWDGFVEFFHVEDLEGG
Chain of Bcl-2 (P10415 1-217 limits assumed): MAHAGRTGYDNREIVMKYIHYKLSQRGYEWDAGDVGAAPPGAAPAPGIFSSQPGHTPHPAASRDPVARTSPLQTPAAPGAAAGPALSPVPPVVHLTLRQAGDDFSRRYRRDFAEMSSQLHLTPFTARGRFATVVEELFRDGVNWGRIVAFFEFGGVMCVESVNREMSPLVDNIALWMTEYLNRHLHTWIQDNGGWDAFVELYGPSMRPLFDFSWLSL

IC50 [9] [µM] | IC50 [10] [µM] | IC50 [11] [µM] | Structure (SMILES) | cell viability relative to DMSO control [1] | cell viability relative to DMSO control [2] | cell viability relative to DMSO control [3] | cell viability relative to DMSO control [4] | cell viability relative to DMSO control [5] | cell viability relative to DMSO control [6] | effect of caspase inhibitor Q-VD-OPh on loss of U937 viability [7] | cell viability relative to DMSO control [7] | U937 cell viability after 2 hours of treatment [7] | increase in half-life relative to α-Bim [8] | cytochrome c release from pellet fraction to soluble cytosolic fraction [12] | cytochrome c release from pellet fraction to soluble cytosolic fraction [13] | location of cytochrome c after treatment of intact cells [14] | increase in half-life relative to the stapled peptide α-1 [8] [fold]
 |  |  | CC[C@H](C)[C@H](NC(C)=O)C(=O)N[C@@H](Cc1c[nH]c2ccccc12)C(=O)N[C@H](C(=O)N[C@@H](C)C(=O)N[C@@H](CCC(N)=O)C(=O)N[C@@H](CCC(=O)O)C(=O)N[C@@H](CC(C)C)C(=O)N[C@@H](CCCNC(=N)N)C(=O)N[C@@]1(C)CCC/C=C\CCC[C@@](C)(C(=O)N[C@@H](Cc2ccccc2)C(=O)N[C@@H](CC(N)=O)C(=O)N[C@@H](C)C(=O)N[C@@H](Cc2ccc(O)cc2)C(=O)N[C@@H](Cc2ccc(O)cc2)C(=O)N[C@@H](C)C(=O)N[C@@H](CCCNC(=N)N)C(=O)N[C@@H](CCCNC(=N)N)C(N)=O)NC(=O)[C@H](CC(=O)O)NC(=O)CNC(=O)[C@H]([C@@H](C)CC)NC1=O)[C@@H](C)CC [α-1, reference compound] | essentially no effect | no significant cell death | no significant cell death | no significant cell death | no significant cell death | no significant cell death | attenuated by Q-VD-OPh | efficiently killing U937 lymphoma cells | significant reduction in cell viability | ~ 6 fold |  |  |  | 
0.08 | 0.004 | 0.189 | C=CCCC[C@](C)(NC(=O)[C@H](CC(=O)O)NC(=O)CNC(=O)[C@@H](NC(=O)[C@](C)(CCCC=C)NC(=O)[C@H](CCCNC(=N)N)NC(=O)[C@H](CC(C)C)NC(=O)[C@H](CCC(=O)O)NC(=O)[C@H](CCC(N)=O)NC(=O)[C@H](C)NC(=O)[C@@H](NC(=O)[C@H](Cc1c[nH]c2ccccc12)NC(=O)[C@@H](NC(C)=O)[C@@H](C)CC)[C@@H](C)CC)[C@@H](C)CC)C(=O)N[C@@H](Cc1ccccc1)C(=O)N[C@@H](CC(N)=O)C(=O)N[C@@H](C)C(=O)N[C@@H](Cc1ccc(O)cc1)C(=O)N[C@@H](Cc1ccc(O)cc1)C(=O)N[C@@H](C)C(=O)N[C@@H](CCCNC(=N)N)C(=O)N[C@@H](CCCNC(=N)N)C(N)=O [α-1-LIN] |  |  |  |  |  |  |  |  |  |  |  |  |  | 
 |  |  | CC[C@H](C)[C@H](NC(C)=O)C(=O)N[C@H]1CCC[C@@H]1C(=O)N[C@H](C(=O)N[C@@H](C)C(=O)N[C@@H](CCC(N)=O)C(=O)N[C@H]1CN(C(=O)CCC(=O)O)C[C@@H]1C(=O)N[C@@H](CC(C)C)C(=O)N[C@@H](CCCNC(=N)N)C(=O)N[C@@]1(C)CCC/C=C\CCC[C@@](C)(C(=O)N[C@@H](Cc2ccccc2)C(=O)N[C@@H](CC(N)=O)C(=O)N[C@H]2CCC[C@@H]2C(=O)N[C@@H](Cc2ccc(O)cc2)C(=O)N[C@@H](Cc2ccc(O)cc2)C(=O)N[C@@H](C)C(=O)N[C@@H](CCCNC(=N)N)C(=O)N[C@@H](CCCNC(=N)N)C(N)=O)NC(=O)[C@H](CC(=O)O)NC(=O)CNC(=O)[C@H]([C@@H](C)CC)NC1=O)[C@@H](C)CC [α/β-1] (I: LR[S5]IGD[S5]FN[X1]YYARR-NH2 / II: Ac-I[X1]IAQ; staple (Z) I:3-I:7; linker I:N-II:C via X2) | essentially no effect | no significant cell death | no significant cell death | no significant cell death | no significant cell death | no significant cell death | attenuated by Q-VD-OPh | potently impacted U937 lymphoma cell viability | significant reduction in cell viability | > 500 fold | able to induce cytochrome c release | but not in bax^−/−/bak^−/− MEFs | most of the cytochrome c was present in the soluble fraction | > 90
 |  |  | CC[C@H](C)[C@H](NC(C)=O)C(=O)N[C@H]1CCC[C@@H]1C(=O)N[C@H](C(=O)N[C@@H](C)C(=O)N[C@@H](CCC(N)=O)C(=O)N[C@H]1CN(C(=O)CCC(=O)O)C[C@@H]1C(=O)N[C@@H](CC(C)C)C(=O)N[C@@H](CCCNC(=N)N)C(=O)N[C@H]1CCC[C@@H]1C(=O)N[C@H](C(=O)NCC(=O)N[C@@H](CC(=O)O)C(=O)N[C@H]1CCC[C@@H]1C(=O)N[C@@H](Cc1ccccc1)C(=O)N[C@@H](CC(N)=O)C(=O)N[C@H]1CCC[C@@H]1C(=O)N[C@@H](Cc1ccc(O)cc1)C(=O)N[C@@H](Cc1ccc(O)cc1)C(=O)N[C@@H](C)C(=O)N[C@@H](CCCNC(=N)N)C(=O)N[C@@H](CCCNC(=N)N)C(N)=O)[C@@H](C)CC)[C@@H](C)CC [α/β-2] (I: LR[X1]IGD[X1]FN[X1]YYARR-NH2 / II: Ac-I[X1]IAQ; linker I:N-II:C via X2) |  |  |  |  |  |  |  |  |  |  | Slightly less cytochrome c release; also recorded: able to induce cytochrome c release | but not in bax^−/−/bak^−/− MEFs | cytochrome c exclusively in the pellet | 
